Data on eight compounds can be found in ChEMBL document CHEMBL2062467, “Design, synthesis, antimicrobial, anti-inflammatory and analgesic activity of novel isoxazolyl pyrimido[4,5-b]quinolines and isoxazolyl chromeno[2,3-d]pyrimidin-4-ones” (2012).

Holding throughout (type): functional
Experiment [1] relates to Colletotrichum truncatum. The experiment is described as follows: Antifungal activity against Colletotrichum capsici after 72 to 96 hrs by agar cup method. The method in brief: (§1)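 Agar cup assay on potato dextrose agar. Plates were spread with 0.5 mL of a one-week-old fungal spore suspension, and 6 mm cups were bored into the agar. Different concentrations of compound in acetone were added to the cups. Acetone and clotrimazole served as controls. Plates were held at room temperature for 72–96 h.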

A short description of experiment [2]: Antifungal activity against Verticillium dahliae after 72 to 96 hrs by agar cup method. The method in brief:
as §1

Experiment [3] has as its system Pythium aphanidermatum. The experiment is described as follows: Antifungal activity against Pythium aphanidermatum after 72 to 96 hrs by agar cup method. In a few lines: as §1
Experiment [4] relates to Alternaria solani. The experiment is described as follows: Antifungal activity against Alternaria solani after 72 to 96 hrs by agar cup method. The method in brief:
as §1

Experiment [5] relates to Fusarium oxysporum. The experiment is described as follows: Antifungal activity against Fusarium oxysporum after 72 to 96 hrs by agar cup method. In a few lines:
as §1

Experiment [6] has as its system Rhizoctonia solani. The experiment is described as follows: Antifungal activity against Rhizoctonia solani after 72 to 96 hrs by agar cup method. In a few lines:
as §1

Experiment [7] has as its system Bacillus subtilis. The experiment is described as follows: Antibacterial activity against Bacillus subtilis MTCC 441 after 24 hrs by broth dilution method. The settings on record: MTCC 441, 24 h. The method in brief: (§2)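 Broth dilution MIC in autoclaved nutrient broth tubes. Test compound was dissolved in acetone, and 100 mg/mL (so in the source) was added to the first tube, then serially diluted across the tubes.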
(In general: Dilution methods test growth across graded concentrations, often in twofold steps.)

Experiment [8] deals with Chromobacterium violaceum. The experiment is described as follows: Antibacterial activity against Chromobacterium violaceum MTCC 2656 after 24 hrs by broth dilution method. The settings on record: MTCC 2656, 24 h. The method in brief: as §2
Experiment [9] has as its system Pseudomonas aeruginosa. The experiment is described as follows: Antibacterial activity against Pseudomonas aeruginosa MTCC 741 after 24 hrs by broth dilution method. To be noted: MTCC 741, 24 h. In a few lines: as §2
The subject of experiment [10] is Rattus norvegicus. The experiment is described as follows: Analgesic activity in Albino rat assessed as reaction time at 10 mg/kg, po after 2 hrs by Hot plate test. In a few lines: (§3)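 Hot plate test of central analgesia in rats, six per group, with a vehicle control group and an Indomethacin group (10 mg/kg po). Test compounds were given orally at 10 mg/kg. Reaction time was read at 0, 1 and 2 h. Values are the mean of six, ± S.E., also expressed as % increase over basal. Statistics used ANOVA/LSD; Dunnett's test vs control (P < 0.05).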
A general note: Hot-plate and tail-flick tests time the reaction to a heat stimulus.

Experiment [11] relates to Klebsiella aerogenes. The experiment is described as follows: Antibacterial activity against Klebsiella aerogenes MTCC 39 after 24 hrs by broth dilution method. To be noted: MTCC 39, 24 h. The method in brief: as §2
Experiment [12] has as its system Lysinibacillus sphaericus. The experiment is described as follows: Antibacterial activity against Bacillus sphaericus MTCC 511 after 24 hrs by broth dilution method. The settings on record: MTCC 511, 24 h. In a few lines:
as §2

Experiment [13] deals with Staphylococcus aureus. The experiment is described as follows: Antibacterial activity against Staphylococcus aureus MTCC 96 after 24 hrs by broth dilution method. To be noted: MTCC 96, 24 h. The method in brief:
as §2

For experiment [14], the system named is Rattus norvegicus. The experiment is described as follows: Analgesic activity in Albino rat assessed as reaction time at 10 mg/kg, po after 1 hr by Hot plate test. The method in brief: as §3

≈ marks a conversion by molar mass, not a printed value.

As a reminder, the MIC is the least concentration at which growth counts as inhibited. Read a low MIC as inhibition by little substance.

For `Clc1ccccc1C(c1ccccc1)(c1ccccc1)n1ccnc1` [CLOTRIMAZOLE], the MIC in experiment [1] was found to be 20 µg/mL (≈ 58 µM); in experiment [2] it was 26 µg/mL (≈ 75.4 µM); in experiment [3], 30 µg/mL (≈ 87 µM); in experiment [4] it was 22 µg/mL (≈ 63.8 µM); in experiment [5], 28 µg/mL (≈ 81.2 µM); in experiment [6] it was 25 µg/mL (≈ 72.5 µM).
Consider `Cc1noc(/C=C/c2ccccc2)c1N1CN=C2Oc3ccccc3C=C2C1=O`, for which the MIC amounted to 20 µg/mL (≈ 52.2 µM) in [1]; 18 µg/mL (≈ 46.9 µM) in experiment [7]; 18 µg/mL (≈ 46.9 µM) in experiment [8]; 18 µg/mL (≈ 46.9 µM) in [2]; 14 µg/mL (≈ 36.5 µM) in experiment [9]; 18 µg/mL (≈ 46.9 µM) in experiment [11]. In addition, the minimal inhibitory concentration (MIC) was 18 µg/mL (≈ 46.9 µM) in [3]; 20 µg/mL (≈ 52.2 µM) in experiment [4]; 12 µg/mL (≈ 31.3 µM) in experiment [12]; 16 µg/mL (≈ 41.7 µM) in experiment [13]; 16 µg/mL (≈ 41.7 µM) in experiment [5]; 12 µg/mL (≈ 31.3 µM) in experiment [6]. The Time amounted to 15.7 s in experiment [10] and 17.7 s in experiment [14].
As for `COc1ccc2c(c1)C=C1C(=O)N(c3c(C)noc3/C=C/c3ccccc3)CN=C1O2`, the MIC was determined as 17 µg/mL (≈ 41.1 µM) in experiment [1]; 18 µg/mL (≈ 43.5 µM) in experiment [7]; 18 µg/mL (≈ 43.5 µM) in experiment [8]; 20 µg/mL (≈ 48.4 µM) in experiment [2]; 24 µg/mL (≈ 58.1 µM) in experiment [9]; 17 µg/mL (≈ 41.1 µM) in [11]. The MIC turned out to be 23 µg/mL (≈ 55.6 µM) in experiment [3]; 18 µg/mL (≈ 43.5 µM) in [4]; 12 µg/mL (≈ 29 µM) in [12]; 22 µg/mL (≈ 53.2 µM) in experiment [13]; 12 µg/mL (≈ 29 µM) in experiment [5]; 12 µg/mL (≈ 29 µM) in [6]. Further, the Time is 13.4 s in experiment [10] and 21.3 s in experiment [14].
Take `Cc1ccc2c(c1)C=C1C(=O)N(c3c(C)noc3/C=C/c3ccccc3)CN=C1O2`: the MIC in experiment [1] is 18 µg/mL (≈ 45.3 µM); in [7], 15 µg/mL (≈ 37.7 µM); in experiment [8] it was 18 µg/mL (≈ 45.3 µM); in experiment [2] it was 22 µg/mL (≈ 55.4 µM); in [9], 12 µg/mL (≈ 30.2 µM); in [11], 15 µg/mL (≈ 37.7 µM). The MIC in [3] was 22 µg/mL (≈ 55.4 µM); in [4], 20 µg/mL (≈ 50.3 µM); in [12], 18 µg/mL (≈ 45.3 µM); in experiment [13], 16 µg/mL (≈ 40.3 µM); in [5], 20 µg/mL (≈ 50.3 µM); in experiment [6], 24 µg/mL (≈ 60.4 µM). Besides, the Time was 21.5 s in experiment [10] and 21.2 s in experiment [14].
In the case of `Cc1noc(/C=C/c2ccccc2)c1N1CN=C2Oc3c(Cl)cc(Cl)cc3C=C2C1=O`, the MIC in [1] stood at 16 µg/mL (≈ 35.4 µM); in experiment [7], 15 µg/mL (≈ 33.2 µM); in experiment [8], 16 µg/mL (≈ 35.4 µM); in experiment [2], 18 µg/mL (≈ 39.8 µM); in experiment [9], 15 µg/mL (≈ 33.2 µM); in experiment [11], 17 µg/mL (≈ 37.6 µM). Moreover, the minimal inhibitory concentration (MIC) in experiment [3] came out at 22 µg/mL (≈ 48.6 µM); in experiment [4], 14 µg/mL (≈ 31 µM); in [12], 14 µg/mL (≈ 31 µM); in experiment [13] it was 16 µg/mL (≈ 35.4 µM); in experiment [5], 16 µg/mL (≈ 35.4 µM); in [6], 15 µg/mL (≈ 33.2 µM). The Time is on record as 21.9 s in [10] and 28.3 s in experiment [14].
Consider `COc1ccc2c(c1)c(CC(=O)O)c(C)n2C(=O)c1ccc(Cl)cc1` [INDOMETHACIN], for which the Time in experiment [10] is 22.4 s; in [14], 21.8 s.
`COc1ccc(/C=C/c2onc(C)c2N2CN=C3Oc4ccc(Br)cc4C=C3C2=O)cc1`: the MIC in [1] worked out at 12 µg/mL (≈ 24.4 µM); in experiment [7] it was 12 µg/mL (≈ 24.4 µM); in [8], 10 µg/mL (≈ 20.3 µM); in experiment [2] it was 14 µg/mL (≈ 28.4 µM); in experiment [9], 15 µg/mL (≈ 30.5 µM); in [11], 13 µg/mL (≈ 26.4 µM). Also, the MIC in experiment [3] was found to be 20 µg/mL (≈ 40.6 µM); in experiment [4], 12 µg/mL (≈ 24.4 µM); in [12], 10 µg/mL (≈ 20.3 µM); in [13], 8 µg/mL (≈ 16.2 µM); in experiment [5], 18 µg/mL (≈ 36.6 µM); in [6], 14 µg/mL (≈ 28.4 µM). The Time in experiment [10] is 22.6 s; in experiment [14], 18.8 s.
Regarding `Cc1ccc(/C=C/c2onc(C)c2-n2c(C)nc3nc4ccc(Cl)cc4cc3c2=O)cc1`, the MIC in [1] was found to be 14 µg/mL (≈ 31.6 µM); in experiment [7], 12 µg/mL (≈ 27.1 µM); in experiment [8], 12 µg/mL (≈ 27.1 µM); in experiment [2], 11 µg/mL (≈ 24.8 µM); in [9], 10 µg/mL (≈ 22.6 µM); in [11], 14 µg/mL (≈ 31.6 µM). In addition, the MIC was 10 µg/mL (≈ 22.6 µM) in experiment [3]; 13 µg/mL (≈ 29.4 µM) in [4]; 11 µg/mL (≈ 24.8 µM) in experiment [12]; 10 µg/mL (≈ 22.6 µM) in experiment [13]; 10 µg/mL (≈ 22.6 µM) in experiment [5]; 12 µg/mL (≈ 27.1 µM) in [6]. Also, the Time is 22.3 s in [10] and 20.8 s in [14].
